This is a sample that favours compounds with a hit; in the whole collection about 4.9% have one here.
NPY2 pot ag – NPY-Y2 potentiators or agonists, primary screen, cell-based; activation, % at 3.6 µM; 220,000 compounds, 0.45% hits; cells expressing NPY-Y2, potentiator/agonist read-out; AID 1359, 2008; Neuropeptide Y receptor type 2 (Homo sapiens), P49146; in the data active = activation above about 27%;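 also: cells stimulated with NPY near EC25 plus isoproterenol at EC100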
NPY1 pot ag – NPY-Y1 receptor potentiators or agonists, primary screen, cell-based. Neuropeptide Y receptor type 1 (Homo sapiens), P25929. NPY-Y1 expressing cells, potentiator/agonist activation. activation, % at 3.6 µM. 220,000 compounds, 0.37% hits. AID 1304, 2008; in the data active = activation above about 33%, passing the limit was not always enough;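 also: cells stimulated with NPY at EC10 then isoproterenol at EC100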
Target sequence (P25929 whole entry, looked up): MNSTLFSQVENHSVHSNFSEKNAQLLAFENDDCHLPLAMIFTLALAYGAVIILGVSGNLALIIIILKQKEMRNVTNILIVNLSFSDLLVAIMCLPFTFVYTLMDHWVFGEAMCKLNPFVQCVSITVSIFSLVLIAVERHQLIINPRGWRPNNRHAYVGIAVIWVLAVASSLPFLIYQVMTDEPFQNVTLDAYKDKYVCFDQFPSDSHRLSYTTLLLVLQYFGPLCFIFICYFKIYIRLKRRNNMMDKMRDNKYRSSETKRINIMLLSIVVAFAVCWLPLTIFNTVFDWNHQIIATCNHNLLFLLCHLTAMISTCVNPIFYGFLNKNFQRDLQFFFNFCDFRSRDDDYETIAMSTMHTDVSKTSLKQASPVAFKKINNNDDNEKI
WT yeast gro inh – growth inhibition of WT strain, primary screen, mitochondrial fusion inhibitor project, WT and mutant strains, chemical genetic; mitochondrial fusion phenotypic screen; inhibition, % at 10 µM; 190,000 compounds, 2.1% hits; AID 1362, 2008; in the data active = inhibition above about 58%; tested in S. cerevisiae
RAM inhibit – inhibitors of the yeast RAM network, primary screen, dse1pr::URA3 reporter, 5-FOA selection; S. cerevisiae dse1pr::URA3 reporter, 5-FOA growth OD615, 2 d; analog-sensitive cbk1-as2 kinase mutant strain; inhibition, % at 50 µM; 190,000 compounds, 1.8% hits;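 active = inhibition above a set limit, 3 SD over mean compound inhibition, cut at about 8.4% in these data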;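 also: inhibition rescues growth on 5-FOA so higher OD means more RAM inhibition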
NPY-Y2 antag – NPY-Y2 receptor antagonists, primary screen, cell-based; NPY-Y2 expressing cells, antagonist mode; Neuropeptide Y receptor type 2 (Homo sapiens), P49146; 140,000 compounds, 0.99% hits; inhibition, % at 2.7 µM; in the data active = inhibition above about 17%
NPY Y1 blocker – NPY-Y1 receptor antagonists, primary screen, cell-based. Neuropeptide Y receptor type 1 (Homo sapiens), P25929. HEK293-CNG Y1 cells, membrane potential fluorescence; NPY at EC95, then isoproterenol. inhibition, % at 3.6 µM. 200,000 compounds, 1% hits;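 active = inhibition above the campaign mean inhibition of all tested compounds plus 3 SD, cut at about 20% in these data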
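material = HEK293 cells with Y1 receptor plus CNG channel | also added = NPY 25 nM then isoproterenol 1 µM plus Ro 20-1724 25 µM | schedule = dye 3 h, compound 60 min room temperature, stimulation 45 min | measured by = membrane potential fluorescence | benchmarks = high control isoproterenol alone, low control NPY with isoproterenol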
Hits are given with their value; 0 = inactive; - = no result shown.

SMILES	NPY2 pot ag	NPY1 pot ag	WT yeast gro inh	RAM inhibit	NPY-Y2 antag	NPY Y1 blocker
O=C(CCN1C(=O)/C(=C\c2ccccc2)SC1=S)NNC(=O)c1ccncc1	0	0	-	-	-	-
Cc1ccc(C)c(N(C(=O)Cc2cccs2)C(C(=O)NC2CCCC2)c2ccc(C)o2)c1 (configuration not stated)	0	0	0	0	0	0
CCCCNc1c2c3c(cccc3n(C)c1=O)C(=O)c1ccccc1-2	0	0	64	9.2	0	0
CCCCOC(=O)c1ccc(NC(=O)c2nn(C)cc2Br)cc1	0	0	60	0	0	0
COCCCNC(=S)NCCNc1nc2c(C)c(C)ccc2cc1C#N	0	0	0	9.6	-	0
C=CCn1c(C(C)NC(=O)c2cccs2)n[nH]c1=S (configuration not stated)	0	0	0	0	0	0
Cc1ccc(-n2[nH]c(C)c(C=Nc3ccc(S(=O)(=O)Nc4nc(C)cc(C)n4)cc3)c2=O)c(C)c1	0	0	0	0	0	0
COc1ccc(NC(=O)c2cc(S(=O)(=O)N3CCCC3)oc2C)cc1	0	0	-	-	-	-
C[C@H](NC(=O)c1nc[nH]c1C(=O)N[C@@H](Cc1ccccc1)C(=O)OCc1ccccc1)c1ccccc1	0	0	0	8.6	-	0
CC1(C)Cc2c(c(N3CCOCC3)nc3sc4c(NCc5ccccc5)nnnc4c23)CS1	0	0	0	8.7	0	0
CC(=O)Nc1ccc(CN2CCCC(CO)(Cc3cccc(Cl)c3)C2)cc1 (configuration not stated)	0	0	-	-	-	-
COc1ccc2c(c1)c(CC(=O)Nc1cc(C)ccc1C)c(C)n2C(=O)c1ccc(Cl)cc1	0	0	0	0	0	0
Cc1cccc(NC(=S)N(CCCN2CCCC2)Cc2cccn2Cc2ccc(Cl)cc2)c1	0	0	78	0	-	0
COc1ccc(CNC(=O)C(CCSC)NC(=O)c2ccco2)cc1 (configuration not stated)	0	0	0	0	0	0
COC(=O)Cc1ccc(NC(=S)N2CCN(c3cccc(O)c3)CC2)cc1	0	0	0	0	0	0
CCOc1ccc(/C=N/NC(=O)c2ccc(Cn3cc([N+](=O)[O-])cn3)o2)cc1	0	0	0	0	0	0
CCOC(=O)c1ccc(NC(=O)CC2S/C(=N/N=C/c3c[nH]c4ccccc34)NC2=O)cc1 (configuration not stated)	33	49	0	0	0	0
Cn1nnnc1SCc1nc2ccccc2s1	0	0	0	0	0	0
Cc1noc(C)c1C(=O)Nc1nc(C23CC4CC(CC(C4)C2)C3)cs1	72	45	0	0	0	0
CN1CC(=O)Nc2ccc(F)cc2C1=O	0	0	60	0	0	0
Cc1ccccc1Nc1c(-c2ccc(N3CCOCC3)cc2)nc2ncccn12	43	56	0	0	-	0
COc1ccc(NC(=O)CCC(=O)N(Cc2ccc(OC)c(OC)c2)c2nccs2)cc1	0	0	0	10	0	0
CC(=O)C1=NOC(CNc2ncc(C(F)(F)F)cc2Cl)C1 (configuration not stated)	0	0	0	0	-	0
CCCCNC(=O)Nc1ccccn1	0	0	0	-	0	0
Cc1ccc(C2C(/C=C3/SC(=S)NC3=O)=C(c3cccs3)Oc3ccccc32)cc1 (configuration not stated)	0	0	0	10	0	0
SMILES	NPY2 pot ag	NPY1 pot ag	WT yeast gro inh	RAM inhibit	NPY-Y2 antag	NPY Y1 blocker
COc1ccc(NS(=O)(=O)c2cc(OC)ccc2NC(=O)c2cc(C)oc2C)cc1	0	0	0	0	0	20
CCOC(=O)c1cccc(NS(=O)(=O)Cc2ccccc2)c1	0	0	0	0	-	0
O=C(NN1C(=O)/C(=C/C=C/c2ccccc2)SC1=S)c1ccncc1	0	0	0	9.3	-	0
Cc1n[nH]c(C)c1CCOc1ccc(C(C)C)cc1	0	0	0	0	0	0
CCN1C(=O)/C(=C\C=C\c2ccccc2[N+](=O)[O-])SC1=S	0	0	0	8.6	-	0
CCN1C(=O)CSc2ccc(C(=O)NC3CCCCC3)cc21	0	0	0	8.7	0	0
Brc1ccccc1-c1nnc(SCc2nc3ccccc3s2)o1	0	0	0	8.6	0	0
CCCCCC1CC(CC(=O)NC(=S)Nc2ccc([N+](=O)[O-])cc2)C(=O)O1 (configuration not stated)	0	0	0	11	0	0
CC(C)NCC(O)Cn1c2c(c3ccccc31)CCc1c-2cnn1-c1ccccc1 (configuration not stated)	43	50	0	0	0	0
Cc1cc(NCCC(C)C)n2nc(C)c(-c3ccccc3)c2n1	0	0	72	0	0	0
CCOC(=O)CSc1nnc(-c2cccs2)n1-c1ccccc1	0	0	0	0	0	0
CN(C)CCNC(=S)Nc1ccccc1C(C)(C)C	0	0	0	0	-	0
CN=c1scc(-c2cccs2)n1/N=C/c1ccccc1O	0	0	61.8	8.9	0	0
Cc1nn(-c2ccccc2)nc1CNC(=O)C1CC1	0	0	-	-	-	-
COCCNC(=O)/C(C#N)=C/C=C/c1ccccc1	0	0	0	0	-	0
COc1ccc(NC(=O)CCC(=O)OC(C(=O)c2ccccc2)c2ccccc2)cc1 (configuration not stated)	0	0	0	0	0	0
CN(CC1CCOCC1)C(=O)CC1C(=O)NCCN1Cc1ccc(Cl)c(F)c1 (configuration not stated)	0	0	-	-	-	-
COc1cccc(C(=O)NC(c2ccccc2)C2CCCC2)c1 (configuration not stated)	0	0	0	0	-	21.8
COc1cc(OC)c(N(C)S(=O)(=O)c2cccc(C(=O)Nc3nnc(C4CC4)s3)c2)cc1Cl	56.2	70.8	-	-	-	-
CCN(CC)C(=O)c1sc2nc(-c3cccs3)cc(-c3cccs3)c2c1N	0	0	-	-	-	-
Cc1cc(-c2ccco2)n(-c2ccccc2)n1	101	105	0	0	0	0
COc1ccc(N2CCN(CCNC(=O)C3CC(=O)N(C4CCCC4)C3)CC2)cc1 (configuration not stated)	0	0	0	0	0	0
CCN(CC)CCn1c2ccc(F)cc2c2nc(C)sc21	0	0	0	0	0	0
Cc1nnc(SC/C=C/c2ccccc2)n(N)c1=O	0	0	0	0	-	0
COc1ccc(CC(=O)N2CCN(C(=O)Cc3ccc(OC)cc3)CC2)cc1	0	0	0	0	0	0
CCCCC/C(=N\NC(=O)Nc1ccccc1)c1ccccc1	0	0	0	9.5	-	0

Bioassay records deposited in PubChem by several laboratories.
